Reference: ChEMBL document CHEMBL1155744, “Cytotoxic dolabellane diterpenes from the Formosan soft coral Clavularia inflata” (2001)
Converted amounts (≈) assume the structure as drawn.

Columns and labels:
Assay type in all cases: functional
Details in all cases: read-out: ED50 (the source's name)
P388 = experiment: Cytotoxicity against mouse P388 cells
Method in brief: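 Mouse lymphocytic leukemia P-388 cells were supplied by the Pezzuto laboratory at the University of Illinois at Chicago. Cytotoxicity was tested in vitro, and values are reported as ED50 in µg/mL.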

HT-29 = experiment: Cytotoxicity against human HT-29 cells
Method in brief: (§1)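 Cell lines were obtained from the American Type Culture Collection. Cytotoxicity was tested in vitro, and values are reported as ED50 in µg/mL.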

A549 = experiment: Cytotoxicity against human A549 cells; method in brief: as §1

| Structure (SMILES) | EC50 (P388) [µg/mL] | EC50 (HT-29) [µg/mL] | EC50 (A549) [µg/mL] |
| --- | --- | --- | --- |
| C=C1CC/C=C(\C)C/C=C2/[C@@H](C(C)C)C(=O)C[C@]2(C)CC1=O (relative stereo) | 2.6 (≈ 8.65 µM) | 27.3 (≈ 90.9 µM) | > 50 |
| C=C1CC[C@@H](OO)C(=C)CCC2=C(C(C)C)C(=O)C[C@@]2(C)CC1=O (relative stereo) | 0.052 (≈ 0.156 µM) | 0.31 (≈ 0.932 µM) | 0.57 (≈ 1.71 µM) |
| C=C1CC/C=C(\C)C[C@H]2O[C@@]23[C@@H](C(C)C)C(=O)C[C@]3(C)CC1=O (relative stereo) | 3.83 (≈ 12.1 µM) | 6.39 (≈ 20.2 µM) | 7.74 (≈ 24.5 µM) |
| C=C1CC/C=C(\C)CCC2=C(C(C)C)C(=O)C[C@@]2(C)C[C@H]1O (relative stereo) | 3.82 (≈ 12.6 µM) | 9.19 (≈ 30.4 µM) | 8.1 (≈ 26.8 µM) |
| C=C1CC/C=C(\C)CCC2=C(C(C)C)C(=O)C[C@@]2(C)CC1=O | 3.89 (≈ 12.9 µM) | > 50 | > 50 |
| C=C1CC[C@H]2O[C@@]2(C)C/C=C2/[C@@H](C(C)C)C(=O)C[C@]2(C)CC1=O (relative stereo) | 2.48 (≈ 7.84 µM) | 7.84 (≈ 24.8 µM) | 8.56 (≈ 27.1 µM) |
